Source: the RNAGym collection of RNA variant scans (doi:10.1126/science.aae0568)
This sample holds only a part of the variants without activity.

B1: tRNA (parent)
chain: GUUCCGUUGGCGUAAUGGUAACGCGUCUCCCUCCUAAGGAGAAGACUGCGGGUUCGAGUCCCGUACGGAACG

Variants of: B1
Assay: yeast fitness relative to wild type (ratio to wild type); higher = fitter; tRNA-Arg(CCU), competitive growth, 37 C, YPD
Procedure, shortened: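 Variants of the tRNA-Arg(CCU) gene were chemically synthesised with a 3% per-site mutation rate across 69 sites and placed at the native genomic locus in Saccharomyces cerevisiae. Six parallel replicates of the pooled strains were competed in YPD at 37°C for 24 hours, and gene amplicons from the start and end populations were read by 100-nucleotide paired-end sequencing. Darwinian fitness relative to wild type was derived from changes in genotype frequencies. Genotypes required ≥ 100 starting reads, and estimates < 0.5 were set to 0.5.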

Variant	yeast fitness
GUCCCGUUGGCGUAAUGGUAACGCGUCUCCCUCCUUAGAAGAAGACUGCGGAUUCGAGUCCCGUACGGAACG [U3C A36U G39A G52A]	≤ 0.5
GUCUCGUUGGCGUAAUGGUAACGCGUCUCCCUCCUAAGGAGAAGACUGCGGGUUCGAGUCCCGUACGGAACG [U3C C4U]	1.01
GUCCUGUUGGCGUAAUGGUAACGCGACUCCCUCCUAAGGAGAAGACUGCGGGUUCGAGUCCCAUACGGAACG [U3C C5U U26A G63A]	≤ 0.5
GUCCCGUUGGCGUAAUGGUAACGCGUCUCCCUCCUUAGGAGAAGACUGCGGGUUCGAGUCCUGUACGGAACG [U3C A36U C62U]	0.553
GUCCCGUUGGCGUAAUGGUAACGCGUCUCCCUCCUAAGGAGAAGCCUGCGGGUUCGAGUCCCGUACAGAACG [U3C A45C G67A]	≤ 0.5
GUCCGGUUGGCGUAAUGGUAACGCGUCUCCCUCAUAUGGAGAAAACUGCGAGUUAGAGUCCCGUACGGAACG [U3C C5G C34A A37U G44A G51A C55A]	≤ 0.5
GUCCCGUUGGCGUAAUGGUAACGCGUCUCCCUCCUAGGGAGAAGACUGCGGGUUCGAGUCCCGUACGGAUCG [U3C A37G A70U]	0.568
GUCCCGUUGGAGUAAUGGUAACGCAUCUCCCUCCUAAGGAGAAGAGUGCGGGUUCGUGUCCCGUACGGAACG [U3C C11A G25A C46G A57U]	0.504
GUCCCGUUGGUGUAAUGGUAACGCGUCUCCCUCCUAAGGAGAAGACUGCGGGUUCGAGUCCCGUACGGAACG [U3C C11U]	1.06
GUCCCGUUGGUGUAAUGGUAACGCGUGUCCCUCCUAAGGAGAAGACUGCGGAUUCGAGUCCCGUACGGAACG [U3C C11U C27G G52A]	≤ 0.5
GUCCGGUUGGCGUAAUGGUAUCGCGUCUCCCUCCUAAGGAGCAGACUGCGGGUUCGAGUCCCGUACGGAACG [U3C C5G A21U A42C]	≤ 0.5
GUCCCGUUGGCGUAAUGGUAACGCGUCUCCCUCCUCAGGAGACGACUGCGGGUUCGAGUCCCGUACGGCACG [U3C A36C A43C A69C]	≤ 0.5
GUCCGGUUGGGGUAAUGGUAACGCGUCUCCCUCCUAAGGAGAAGACUGCGGGUUCGAGUCCCGUAUGGAACG [U3C C5G C11G C66U]	≤ 0.5
GUCCAGUUGGCGUAAUGGUAACGCGUCUCCCUCUAAAGGAGAAGACUGAGGGUACGAGUCCCGUACGGAACG [U3C C5A C34U U35A C49A U54A]	≤ 0.5
GUCCCGUUGGCGUAAUGGUAACGCGUCUCCCUCCUACGGAGAAGACUGGGGGUUCGAGUCCCGUACGGAACG [U3C A37C C49G]	≤ 0.5
GUCCCGUUGGCGUAAUGGUAACGCGUCUCCCUCCUAAGGAGAAGACUGCGGGUUCGAGUCCCGUGCGGAACG [U3C A65G]	0.887
GUCUCGUUGGCGUAAUGGUAACGCGUCUCCCUCCUAAGGAGAAGACUGCGGGUUCGAGUCCCGAACGGAACG [U3C C4U U64A]	0.617
GUCCCGUUGGCGUAAUGGUAACGCGUCUCCCUCCUAAGGAGAAGCGUGAGGGUUCGAGUCCCGUACGGUACG [U3C A45C C46G C49A A69U]	≤ 0.5
GUCCCGUUGGCGUAAUGGUAACGCGUCUCCCUCCUAAGGUGAAGACUGCGGGUUCGAGUCCCGUACGGUACG [U3C A40U A69U]	0.755

Variant	yeast fitness
GUCCCGUUGGCGUAAUGGUAUCGCGUCUCCCUCCUAAGGAGAAGACUGCGGGUUCGAGUCCCGUAGGGAACG [U3C A21U C66G]	≤ 0.5
GUCACGUUGGCGUAAUGGUAACGCGUCUCCCUCCUAAGGAGAAGACUGCGGGUUCGAGUCCCGUCCGGAACG [U3C C4A A65C]	0.62
GUCCCGUUGGCGUAAUGGUAACGCGUCUCCCUCCUAGGGAGCAGACUGCGGGUUCGAGUCCCGUCCGGCACG [U3C A37G A42C A65C A69C]	≤ 0.5
GUCCCGUUGGAGUAAUGGUAACGCGUCUCCCGCCUAAGGAGAAGACUGCGGGUUCGAGUCAAGUACGGAACG [U3C C11A U32G C61A C62A]	0.587
GUCACGUUGGCGUAAUAGUAACGCGUCUCCCUCCUAAGGAAAAGACUGCGGGUUCGAGUCCCGUAUGGAACG [U3C C4A G17A G41A C66U]	≤ 0.5
GUCGCGUUGGCGUAAUGGUAACGCGUCCCCCUCCUAAGGAGACGACUGCGGGUUCGAGUCCCGUACGGAACG [U3C C4G U28C A43C]	≤ 0.5
GUCCGGUUGGCGUAAUGGUAACGCGUCGCCUUCCUAAGGAGAAGACUGCGAGUACGAGACCCGUACGGAACG [U3C C5G U28G C31U G51A U54A U59A]	≤ 0.5
GUCCGGUUGGCGUAAUGGGAACGCGUCUCCAUCCUAAGGAGAAGAAUGCGGGUUCGAGUCCCGUACGGAACG [U3C C5G U19G C31A C46A]	0.663
GUCCCGUUGGCGUAAUGGUAUCGCGUCUCCCUCCUAAGGAGAAGACUGCGGGUUCGAGUCCCGUACGGUACG [U3C A21U A69U]	0.537
GUCCCGUUGGUGUAAUGGUAAAGCGUCUGCCUUCUAAGGAGAAGACUGCGGGUUCGAGUCCCGCACGGACCG [U3C C11U C22A C29G C33U U64C A70C]	≤ 0.5
GUCUCGUUGGCGUAAUGGUAACGCGUCUCCCUCCCAAGGAGAAGACUGCGGGUUCGAGUCCCGUACGGAUCG [U3C C4U U35C A70U]	0.544
GUCCCGUUGGCGUAAUGGUAACGCGUCUCCCUCCUAUGGAGAAGACUGCGGGUUCGAGUCCCGUACGGAACG [U3C A37U]	0.806
GUCCCGUUGGCGUAAUGGUAACGCGUCUCCCUCCUAGGGAGAAGACUGCGGGUUCGAGUCCCGUACGGAACG [U3C A37G]	0.784
GUCUCGUUGGCGUAGUGGUAACGCGACUCCCACCUAAGGAGAAGACUGCGGGUUCGAGUCCCGUACGGAACG [U3C C4U A15G U26A U32A]	0.571
GUCCCGUUGGAGUACUGGUAACGAGUAUCCCUCCUAAGGACAAGACUGCGGGUUCGAGUCCCGUACGGAACG [U3C C11A A15C C24A C27A G41C]	≤ 0.5
GUCCCGUUGGCGUAAUGGUAACGCGUCUCCCUCCUAAGGAGAAGCCUACGGGUUCGAGUCCCGUACGGAACG [U3C A45C G48A]	0.937
GUCCCGUUGGCGUAAUGGUAACGCGUCUCCCUCCUAAGGGGAAGAAUGCGGGUUCGAGUCCCGUGCGGAACG [U3C A40G C46A A65G]	0.763
GUCCCGUUGGAGUAAUGGUAACGCGUGUCCCUACUAAGGAGACGAAUGCGGGUUCGAGUCCCGUACGGAACG [U3C C11A C27G C33A A43C C46A]	0.687
